The source made the active and inactive calls. The rule behind the calls is not given here. A value given as a limit tells only on which side of the number the result lay.

As usually defined, the IC50 is the midpoint of a concentration-inhibition curve. For orientation: inhibition means the relative decrease from the control value, in per cent. As usually defined, the clearance is a measure of how efficiently the substance is removed, as volume per time. By half-life is commonly meant the time in which the quantity being followed falls by half. A word on the Cmax: it is the maximum level reached in the sampled fluid or tissue. Usually AUC stands for concentration integrated over time.

Data set [1] concerns the target T1, C-X-C chemokine receptor type 6 (Homo sapiens, UniProt O00574). The data set is described as follows: Antagonist activity at Prolink-tagged human CXCR6 receptor assessed as inhibition of CXCL16-induced beta-arrestin recruitment by DiscoveRx cell based assay.
Target sequence in this assay (O00574 whole entry): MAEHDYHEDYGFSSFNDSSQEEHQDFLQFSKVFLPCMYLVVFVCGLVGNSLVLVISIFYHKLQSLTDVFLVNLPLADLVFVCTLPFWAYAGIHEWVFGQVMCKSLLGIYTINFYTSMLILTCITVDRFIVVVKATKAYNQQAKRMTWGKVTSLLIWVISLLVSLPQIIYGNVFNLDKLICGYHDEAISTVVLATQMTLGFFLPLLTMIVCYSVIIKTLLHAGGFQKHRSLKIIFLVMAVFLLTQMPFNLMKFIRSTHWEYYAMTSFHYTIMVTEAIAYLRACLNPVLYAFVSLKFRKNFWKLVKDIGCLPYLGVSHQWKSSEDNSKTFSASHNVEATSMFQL
Data set [2] addresses T1, C-X-C chemokine receptor type 6. Description: Antagonist activity at Prolink-tagged human CXCR6 receptor assessed as inhibition of CXCL16-induced beta-arrestin recruitment by DiscoveRx cell based assay relative to control. Also noted: concentration or dose not given beside the values. In short, it runs like this:
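CXCR6 β-arrestin cells in assay media without G418/hygromycin, 800 cells/well, grown overnight at 37 °C; compounds added acoustically (DMSO ≤0.3%), then 20 nM CXCL16 (final) for 90 min at 37 °C. PathHunter luminescence read. Normalized between CXCL16-alone and no-ligand wells; four-parameter fit with Hill slope fixed at 1; at least two runs on different days, averaged pIC50 ± SD.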
In general terms: Activated receptors often draw arrestin, which recruitment assays turn into a signal.
Target sequence in this assay (O00574 whole entry, looked up): as the sequence (O00574 whole entry) above

Data set [3] shares this target. Description: Antagonist activity at Prolink-tagged human CXCR6 receptor assessed as inhibition of forskolin-induced cAMP accumulation by DiscoveRx cell based assay. The class given is functional. In short, it runs like this: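 Lance Ultra TR-FRET cAMP assay in CXCR6 β-arrestin cells, 500 cells/well in OptiMEM/2% FBS, grown overnight. Compound added, then forskolin (2.5 mM stock) in HBSS/HEPES/BSA/RO-20-1724 with or without 20 nM CXCL16, 30 min at room temperature. Eu-cAMP tracer and ULight anti-cAMP antibody added, read after 30 min. Curve fit with Hill slope 1; ≥2 independent runs.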
On the technique in general: Changes in cAMP serve as a functional read-out for many G protein-coupled receptors.
Target sequence in this assay (O00574 whole entry): as above

Data set [4] has the same target. Description: Antagonist activity at Prolink-tagged human CXCR6 receptor assessed as inhibition of forskolin-induced cAMP accumulation by DiscoveRx cell based assay relative to control. The data set is classed as functional. Also noted: concentration or dose not given beside the values. The procedure, abridged:
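CXCR6 β-arrestin cells in OptiMEM with 2% FBS, 500 cells/well, grown overnight; compounds added, then forskolin with 20 nM CXCL16 (stock concentrations) in HBSS/HEPES/BSA with RO-20-1724, 30 min at room temperature. cAMP read by LANCE Ultra TR-FRET after a further 30 min. Hill slope fixed at 1; at least two runs on different days, averaged pIC50 ± SD.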
Target sequence in this assay (O00574 whole entry, looked up): as the sequence (O00574 whole entry) above

Data set [5] has the same target. Description: Inhibition of CXCR6-mediated cell invasion in human SKHEP1 cells after 72 hrs by transwell assay. The data set is classed as cell-based. To be noted: SK-HEP1. In short, it runs like this: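 SK-HEP-1 cells, 100k/well in 0.2% FBS, seeded in upper chamber of a chemotaxis plate coated with matrigel (250 μg/ml). CXCL16 (0.6 μg/ml) in lower chamber; compound in both chambers. Kept at 37 °C, 5% CO2 and imaged hourly in IncuCyte. Migration quantified as confluence from phase-contrast images.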
Target sequence in this assay (O00574 whole entry, looked up): as the sequence (O00574 whole entry) above

A short description of data set [6]: Ratio of solubility of compound in aqueous buffer at pH 5 to 7.4 to IC50 for Prolink-tagged human CXCR6 receptor by DiscoveRx cell based assay. The class given is physicochemical.
A short description of data set [7]: Stability in mouse plasma. The data set is classed as ADME, cell-free.
Data set [8] is described as follows: Stability in human plasma. The class given is ADME, cell-free.
The nature of data set [9]: Toxicity in human liver microsomes. Also noted: species or system Microsome.
A short description of data set [10]: Drug metabolism in human liver microsomes incubated up to 1 hr. The class given is ADME, Microsome. To be noted: read-out: Drug metabolism. In short, it runs like this:
(§1)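 Liver microsomes (1.0 mg/mL) preincubated with compound (1 μM final) for 10 min at 37 °C. Reaction started with NADPH-generating system (NADP+, glucose-6-phosphate, G6PDH, MgCl2) in 100 mM potassium phosphate, pH 7.4. Sampled at 0, 5, 15, 30 and 60 min; percent remaining at 1 hr reported.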

Data set [11] can be described thus: Drug metabolism in mouse liver microsomes incubated up to 1 hr. The data set is classed as ADME, Microsome. To be noted: read-out: Drug metabolism. The procedure, abridged:
as §1

A short description of data set [12]: Clearance in mouse at 5 mg/kg, iv. As to conditions: in vivo. The class given is ADME, organism-based.
Data set [13] in a line: Volume of distribution at steady state in mouse at 5 mg/kg, iv. The data set is classed as ADME, organism-based. To be noted: in vivo, read-out: Vdss.
The nature of data set [14]: Half life in mouse at 5 mg/kg, iv. The class given is ADME, organism-based. To be noted: in vivo.
Data set [15] is described as follows: Cmax in mouse at 10 mg/kg, po. Also noted: dose 10 mg/kg, route oral. To be noted: in vivo. The data set is classed as ADME, organism-based. In short, it runs like this:
(§2)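 Mice dosed orally by gavage, dose volume set by morning body weight. Serial blood samples (~30 μl) from submandibular or saphenous vein into K2EDTA. Plasma separated by centrifugation at 3000 g, stored at −70 °C, analysed by LC/MS/MS.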

A short description of data set [16]: Half life in mouse at 10 mg/kg, po. The data set is classed as ADME, organism-based. To be noted: in vivo. The procedure, abridged:
as §2

The nature of data set [17]: AUC in mouse at 10 mg/kg, po. The data set is classed as ADME, organism-based. As to conditions: in vivo. The procedure, abridged:
as §2

In data set [18] the test system is SK-HEP1. The data set is described as follows: Toxicity in human SKHEP1 cells assessed as effect on cell viability after 72 hrs. As to conditions: sk-hep1, 72 h. The data set is classed as cell-based.
Data set [19] can be described thus: Toxicity in NOD/SCID mouse xenografted with human SKHEP1 cells assessed as animal death at 30 to 60 mg/kg, po administered on day 4 to day 30 post-tumor cell inoculation. The class given is organism-based, SK-HEP1. As to conditions: in vivo. (In xenograft studies the graft and the host belong to different species.)
Data set [20] is described as follows: Toxicity in NOD/SCID mouse xenografted with human SKHEP1 cells assessed as effect on behavior phenotypes at 30 to 60 mg/kg, po administered on day 4 to day 30 post-tumor cell inoculation. The class given is organism-based, SK-HEP1. To be noted: in vivo.
The test system of data set [21] is SK-HEP1. Description: Antitumor activity against human SKHEP1 cells xenografted in NOD/SCID mouse assessed as tumor weight at 30 mg/kg, po administered on day 4 to day 30 post-tumor cell inoculation (reference value: 151 +/- 66 mg). The class given is functional.
The subject of data set [22] is SK-HEP1. Description: Antitumor activity against human SKHEP1 cells xenografted in NOD/SCID mouse assessed as tumor weight at 60 mg/kg, po administered on day 4 to day 30 post-tumor cell inoculation (reference value: 151 +/- 66 mg). The class given is functional.
Data set [23] has as its target T2, C-X-C chemokine receptor type 6 (Mus musculus, UniProt Q9EQ16).
T2 sequence (Q9EQ16 whole entry): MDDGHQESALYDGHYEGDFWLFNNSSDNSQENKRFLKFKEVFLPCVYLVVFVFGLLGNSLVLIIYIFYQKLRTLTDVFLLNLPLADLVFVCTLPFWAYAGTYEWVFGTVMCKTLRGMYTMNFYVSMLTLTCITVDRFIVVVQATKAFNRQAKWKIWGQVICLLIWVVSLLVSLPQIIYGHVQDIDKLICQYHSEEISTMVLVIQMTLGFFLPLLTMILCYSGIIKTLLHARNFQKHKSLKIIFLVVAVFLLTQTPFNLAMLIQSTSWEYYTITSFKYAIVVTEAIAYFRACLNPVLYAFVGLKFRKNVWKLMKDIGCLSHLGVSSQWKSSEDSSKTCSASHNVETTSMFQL
The data set is described as follows: Antagonist activity at mouse CXCR6 by DiscoveRx cell based beta-arrestin assay.

Data set [24] concerns SK-HEP1. The data set is described as follows: Antitumor activity against human SKHEP1 cells xenografted in NOD/SCID mouse assessed as inhibition of tumor growth at 30 to 60 mg/kg, po administered on day 4 to day 30 post-tumor cell inoculation. The class given is functional, organism-based.
A short description of data set [25]: Toxicity in NOD/SCID mouse xenografted with human SKHEP1 cells assessed as animal weight at 30 to 60 mg/kg, po administered on day 4 to day 30 post-tumor cell inoculation. The class given is organism-based, SK-HEP1. To be noted: in vivo.
Data set [26] deals with CXCR6 receptor (Prolink-tagged, human). Description: Safety index, ratio of LC50 for toxicity in human liver microsomes to IC50 for Prolink-tagged human CXCR6 receptor. To be noted: read-out: Ratio LC50/IC50.
Data set [27] has as its target T3, C-C chemokine receptor type 6 (Homo sapiens, UniProt P51684).
T3 sequence (P51684 whole entry): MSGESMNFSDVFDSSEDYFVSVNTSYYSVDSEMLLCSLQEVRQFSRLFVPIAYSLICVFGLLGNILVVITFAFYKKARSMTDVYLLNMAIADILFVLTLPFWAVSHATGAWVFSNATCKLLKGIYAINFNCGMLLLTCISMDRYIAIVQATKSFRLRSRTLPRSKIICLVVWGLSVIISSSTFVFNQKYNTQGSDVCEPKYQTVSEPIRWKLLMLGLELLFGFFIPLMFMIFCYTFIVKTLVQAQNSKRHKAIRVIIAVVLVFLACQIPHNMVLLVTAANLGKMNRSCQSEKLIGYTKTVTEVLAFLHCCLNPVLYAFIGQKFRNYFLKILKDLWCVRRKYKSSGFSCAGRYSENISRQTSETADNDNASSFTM
Description: Antagonist activity at human CCR6.

The target in data set [28] is T4, C-X-C chemokine receptor type 5 (Homo sapiens, UniProt P32302).
T4 sequence (P32302 whole entry): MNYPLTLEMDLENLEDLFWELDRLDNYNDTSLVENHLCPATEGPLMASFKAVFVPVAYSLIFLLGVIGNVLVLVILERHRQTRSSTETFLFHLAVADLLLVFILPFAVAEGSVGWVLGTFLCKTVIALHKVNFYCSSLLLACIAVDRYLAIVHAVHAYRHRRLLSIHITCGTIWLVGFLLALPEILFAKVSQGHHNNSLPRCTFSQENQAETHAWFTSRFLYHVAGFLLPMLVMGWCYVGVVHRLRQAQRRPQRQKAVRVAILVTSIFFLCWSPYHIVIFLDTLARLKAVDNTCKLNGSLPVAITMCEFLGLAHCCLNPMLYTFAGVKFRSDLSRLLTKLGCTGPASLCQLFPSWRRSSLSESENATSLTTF
Description: Antagonist activity at human CXCR5.

The target in data set [29] is C-X-C chemokine receptor type 4 (Homo sapiens, UniProt P61073). Description: Antagonist activity at human CXCR4.
Sequence of C-X-C chemokine receptor type 4 (P61073 whole entry): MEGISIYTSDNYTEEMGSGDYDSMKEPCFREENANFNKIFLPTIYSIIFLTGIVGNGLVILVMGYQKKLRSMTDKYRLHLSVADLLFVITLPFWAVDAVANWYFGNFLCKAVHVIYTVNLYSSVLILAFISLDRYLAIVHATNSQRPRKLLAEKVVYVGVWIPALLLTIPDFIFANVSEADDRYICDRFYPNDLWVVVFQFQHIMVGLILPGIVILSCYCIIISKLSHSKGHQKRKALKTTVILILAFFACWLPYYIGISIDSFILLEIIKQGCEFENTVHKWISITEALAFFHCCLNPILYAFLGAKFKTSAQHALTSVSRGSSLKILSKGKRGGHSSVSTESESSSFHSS

For the compound `COc1cc(C(=O)N[C@@H]2C[C@H]3CCC[C@@H](C2)N3Cc2nc3c(Cl)cccc3s2)cc(OC)c1OC`, the IC50 came out at 130 nM in data set [1] and 900 nM in [3]. Further, the inhibition in [2] (concentration not given here) was 103%; in data set [4] (concentration not given here) it was 95%. For the same compound, in data set [5], the inhibition result is “Active”.

As for `COc1cc(C(=O)N[C@@H]2C[C@H]3CCC[C@@H](C2)N3Cc2nc3c(C(F)(F)F)cccc3s2)cc(OC)c1OC`, the IC50 in [1] was 40 nM; in data set [23], greater than 40000 nM. Also, the inhibition in data set [2] (concentration not given here) is 103%; in [4] (concentration not given here) it was 98%; in data set [5], “Dose-dependent effect”. Also, in data set [6], the Ratio result was “>= 10”. Besides, the Stability entry in data set [7] and in data set [8] was “Stable” throughout. Also, the LC50 entry in [9] is reported as “>= 25 uM”. For the same compound, the metabolised at 1 h in data set [10] and in data set [11] was 100% each time. The compound further returned a clearance in data set [12] of 28.4 mL/min/kg. In data set [13], the Vd was found to be 3.32 L/kg. Besides, the figures for the half-life in [14] and in data set [16] were 1.58 h and 2.82 h, respectively. In [15], this compound had a Cmax of 798 ng/mL. The AUC in data set [17] was 2050 ng·h/mL. In addition, the Activity result in the data set on SK-HEP1 [18] is recorded as “Non-Toxic”; in data set [19], “Non-Toxic”; in data set [20], “Non-Toxic”; in the data set with SK-HEP1 [21], 59 mg; in the data set with SK-HEP1 [22], 55 mg; in data set [25] it was “Non-Toxic”. The result in the data set on SK-HEP1 [24] was Active. The selectivity ratio in data set [26] was greater than 40.

In the case of `COc1cc(C(=O)N[C@@H]2C[C@H]3CCC[C@@H](C2)N3CC(=O)Nc2ccccc2Cl)cc(OC)c1OC`, the IC50 in data set [1] is 140 nM; in data set [3] it was 1400 nM; in data set [27], greater than 80000 nM; in data set [28], greater than 80000 nM; in [29], greater than 80000 nM; in data set [23] it was 18000 nM. Also, the inhibition in [2] (concentration not given here) was determined as 100%; in data set [4] (concentration not given here) it was 102%.

As for `O=C(CN1[C@@H]2CCC[C@H]1C[C@H](NC(=O)c1ccccc1)C2)Nc1ccccc1`, the half-maximal inhibitory concentration (IC50) in [1] was greater than 40000 nM; in [3] it was greater than 80000 nM. For the same compound, the inhibition result in [2], in data set [4] and in [5] was “inactive” throughout.

The values above are taken from ChEMBL document CHEMBL4610036, “Discovery of small molecule antagonists of chemokine receptor CXCR6 that arrest tumor growth in SK-HEP-1 mouse xenografts as a model of hepatocellular carcinoma” (Bioorg Med Chem Lett, 2020).
